Laboratory results from article PMC4096895 (Organic & biomolecular chemistry, 2014).

Key:
[1] = target: β-galactosidase (A. oryzae) (Aspergillus oryzae, UniProt Q2UCU3); experiment: Assay for the inhibited enzymatic substrate hydrolysis; assay type: biochemical; conditions: 50 mM acetate buffer pH 5.0, 30 °C
[2] = Amidine stability assay; assay type: physicochemical
Outline: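 Test compound kept as a 0.168 M stock in nanopure water at ambient temperature, and aliquots were diluted into the incubation buffer. Samples were flash-frozen in liquid nitrogen and stored at −18°C until analysis. Quantification was by HPLC on a carbohydrate Na+ (8%) column at 80°C, with nanopure water as eluent at 0.4 mL/min and light-scattering detection.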

[3] = tested on: β-galactosidase (A. oryzae); experiment: Assay for enzymatic substrate hydrolysis; assay type: biochemical, Aspergillus oryzae; conditions: 50 mM acetate buffer pH 5.0, 30 °C, no inhibitor
[4] = Water solubility under the kinetic assay conditions; assay type: physicochemical; conditions: under the used assay condition (50 mM acetate buffer pH 5)

Sequence of β-galactosidase (A. oryzae) (Aspergillus oryzae, UniProt Q2UCU3) (Q2UCU3 19-1005): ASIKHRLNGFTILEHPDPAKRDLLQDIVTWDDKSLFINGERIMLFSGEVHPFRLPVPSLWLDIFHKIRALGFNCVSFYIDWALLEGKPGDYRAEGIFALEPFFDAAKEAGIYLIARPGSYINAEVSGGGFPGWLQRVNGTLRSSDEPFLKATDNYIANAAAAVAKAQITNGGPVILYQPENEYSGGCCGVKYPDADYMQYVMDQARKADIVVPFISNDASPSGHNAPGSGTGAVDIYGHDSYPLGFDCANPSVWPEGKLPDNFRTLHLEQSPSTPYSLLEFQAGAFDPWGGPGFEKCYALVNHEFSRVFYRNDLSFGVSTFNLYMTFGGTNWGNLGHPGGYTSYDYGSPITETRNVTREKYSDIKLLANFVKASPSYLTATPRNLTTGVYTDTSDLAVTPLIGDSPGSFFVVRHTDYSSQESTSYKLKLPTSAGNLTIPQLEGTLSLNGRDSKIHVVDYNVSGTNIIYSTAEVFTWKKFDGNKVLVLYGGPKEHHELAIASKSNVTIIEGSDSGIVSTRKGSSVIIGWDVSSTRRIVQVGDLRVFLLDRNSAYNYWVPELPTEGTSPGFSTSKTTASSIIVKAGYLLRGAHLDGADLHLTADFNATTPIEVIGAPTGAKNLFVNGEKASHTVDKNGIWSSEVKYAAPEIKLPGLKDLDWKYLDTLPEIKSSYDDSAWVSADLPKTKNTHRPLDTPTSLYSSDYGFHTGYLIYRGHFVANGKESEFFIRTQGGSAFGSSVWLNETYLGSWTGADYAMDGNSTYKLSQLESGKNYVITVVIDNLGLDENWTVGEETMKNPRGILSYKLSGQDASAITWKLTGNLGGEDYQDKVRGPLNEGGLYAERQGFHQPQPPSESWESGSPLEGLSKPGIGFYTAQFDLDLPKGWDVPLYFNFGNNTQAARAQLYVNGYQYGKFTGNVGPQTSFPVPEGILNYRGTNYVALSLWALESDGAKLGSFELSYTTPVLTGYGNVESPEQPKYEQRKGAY

Structure (SMILES): Cc1ccc(CN=C2N[C@H](CO)[C@H](O)[C@H](O)[C@H]2O)cc1 [1d, p-methylbenzyl-D-galactonoamidine]
- Ki ([1]; substrate 2a): 23.3 nM
- Ki ([1]; substrate 2b): 14.1 nM
- Ki ([1]; substrate 2c): 13.3 nM
- Ki ([1]; substrate 2e): 16.5 nM
- Ki ([1]; substrate 2f): 24.6 nM
- Ki ([1]; substrate 2g): 55.7 nM
- Ki ([1]; substrate 2i): 11.5 nM
- Ki ([1]; substrate 2k): 8 nM
- Ki ([1]; substrate 2h): 15.1 nM
- Ki ([1]; substrate 2d): 11.6 nM
- stability ([2]; 5 mM CAPS buffer at pH 10.5 and 0°C, preliminary results): sufficient stability
- stability ([2]; 5 mM TAPS buffer at pH 9 and 10°C, preliminary results): sufficient stability
- stability ([2]; 50 mM CAPS buffer at pH 10.5 and 72°C): insufficient stability
- stability (HPLC) ([2]; acetate buffer at 30°C, same amount of time (3h)): no evidence for compound decomposition
- time found stable ([2]; nanopure water at 30, 50 or 72°C): ≥ 3 h

Structure (SMILES): OCC1NC(=NCc2cccc(F)c2)C(O)C(O)C1O [1f, 3-fluorobenzyl-D-galactonoamidine]
- Ki ([1]; substrate 2a): 16.4 nM
- Ki ([1]; substrate 2b): 22.3 nM
- Ki ([1]; substrate 2c): 18.1 nM
- Ki ([1]; substrate 2e): 14.2 nM
- Ki ([1]; substrate 2f): 30.3 nM
- Ki ([1]; substrate 2g): 58.1 nM
- Ki ([1]; substrate 2i): 13.7 nM
- Ki ([1]; substrate 2k): 20.3 nM
- Ki ([1]; substrate 2h): 22.8 nM
- Ki ([1]; substrate 2d): 13.3 nM

Structure (SMILES): O=[N+]([O-])c1ccccc1O[C@@H]1O[C@H](CO)[C@H](O)[C@H](O)[C@H]1O [2a, 2-nitrophenyl-β-D-galactopyranoside, reference compound]
- Km [3]: 1270 µM
- kcat [3]: 76.5 s⁻¹

Structure (SMILES): Cc1ccc(O[C@@H]2O[C@H](CO)[C@H](O)[C@H](O)[C@H]2O)c([N+](=O)[O-])c1 [2b, 4-Methyl-2-nitrophenyl-β-D-galactopyranoside]
- Km [3]: 1490 µM
- kcat [3]: 80.13 s⁻¹

Structure (SMILES): O=[N+]([O-])c1cc(F)ccc1O[C@@H]1O[C@H](CO)[C@H](O)[C@H](O)[C@H]1O [2c, 4-Fluoro-2-nitrophenyl-β-D-galactopyranoside]
- Km [3]: 1240 µM
- kcat [3]: 77.63 s⁻¹

Structure (SMILES): O=[N+]([O-])c1cc(Cl)ccc1O[C@@H]1O[C@H](CO)[C@H](O)[C@H](O)[C@H]1O [2d, 4-Chloro-2-nitrophenyl-β-D-galactopyranoside]
- Km [3]: 960 µM
- kcat [3]: 68.97 s⁻¹

Structure (SMILES): O=[N+]([O-])c1cc(Br)ccc1O[C@@H]1O[C@H](CO)[C@H](O)[C@H](O)[C@H]1O [2e, 4-Bromo-2-nitrophenyl-β-D-galactopyranoside]
- Km [3]: 1100 µM
- kcat [3]: 64.7 s⁻¹

Structure (SMILES): O=[N+]([O-])c1ccc(F)cc1O[C@@H]1O[C@H](CO)[C@H](O)[C@H](O)[C@H]1O [2f, 5-Fluoro-2-nitrophenyl-β-D-galactopyranoside]
- Km [3]: 1780 µM
- kcat [3]: 64.77 s⁻¹

Structure (SMILES): Cc1ccc([N+](=O)[O-])c(O[C@@H]2O[C@H](CO)[C@H](O)[C@H](O)[C@H]2O)c1 [2g, 5-Methyl-2-nitrophenyl-β-D-galactopyranoside]
- Km [3]: 4270 µM
- kcat [3]: 70.15 s⁻¹

Structure (SMILES): O=[N+]([O-])c1ccc(O[C@@H]2O[C@H](CO)[C@H](O)[C@H](O)[C@H]2O)cc1 [2h, 4-nitrophenyl-β-D-galactopyranoside, reference compound]
- Km [3]: 840 µM
- kcat [3]: 53.97 s⁻¹

Structure (SMILES): O=[N+]([O-])c1ccc(O[C@@H]2O[C@H](CO)[C@H](O)[C@H](O)[C@H]2O)c(F)c1 [2i, 2-Fluoro-4-nitrophenyl-β-D-galactopyranoside]
- Km [3]: 920 µM
- kcat [3]: 61.17 s⁻¹

Structure (SMILES): O=[N+]([O-])c1ccc(O[C@@H]2O[C@H](CO)[C@H](O)[C@H](O)[C@H]2O)c(Cl)c1 [2k, 2-Chloro-4-nitrophenyl-β-D-galactopyranoside]
- Km [3]: 700 µM
- kcat [3]: 39.68 s⁻¹

Structure (SMILES): COc1ccc(O[C@@H]2O[C@H](CO)[C@H](O)[C@H](O)[C@H]2O)c([N+](=O)[O-])c1 [2p, 4-Methoxy-2-nitrophenyl-β-D-galactopyranoside]
- water solubility [4]: surprising low water solubility
